Experimental findings from ChEMBL document CHEMBL4229376, “Optimization of the pharmacokinetic properties of potent anti-trypanosomal triazine derivatives” (Eur J Med Chem, 2018) are described below.

Data set [1] concerns Trypanosoma brucei brucei. Put plainly: Antitrypanosomal activity against suramin-sensitive Trypanosoma brucei brucei Squib 427 after 72 hrs by resazurin dye-based fluorimetric analysis. The following applies: Squib 427, 72 h. It counts as functional, organism-based. For orientation: Resazurin is reduced to fluorescent resorufin, in cell work by metabolically active cells.
Data set [2] relates to Peritoneal macrophage. The data set can be described thus: Cytotoxicity against mouse primary peritoneal macrophages after 72 hrs by resazurin dye-based fluorimetric analysis. It counts as cell-based.
The nature of data set [3]: Drug metabolism in human liver microsomes assessed as CYP450 mediated compound […] by measuring parent compound remaining at 5 uM after 30 mins in presence of NADPH by UPLC/MS/ESI analysis. The format is ADME. To be noted: read-out: Stability. A general note: Liver microsomes are vesicles of endoplasmic reticulum, rich in cytochrome P450 enzymes.
Data set [4] is described as follows: Drug metabolism in mouse liver microsomes assessed as UGT mediated compound […] by measuring parent compound remaining at 5 uM after 60 mins in presence of UDPGA by UPLC/MS/ESI analysis. It counts as ADME. The following applies: 1 h. The procedure, abridged:
(§1)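 Metabolic stability was run with mouse liver microsomal fraction (S9) and read as percent parent compound remaining over incubation time. Diclofenac served as the reference compound.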

A short description of data set [5]: Drug metabolism in human liver microsomes assessed as CYP450 mediated compound […] by measuring parent compound remaining at 5 uM after 60 mins in presence of NADPH by UPLC/MS/ESI analysis. It counts as ADME. To be noted: read-out: Stability.
Data set [6] is described as follows: Drug metabolism in human plasma assessed as parent compound remaining after 15 mins by UPLC/MS/ESI analysis. The following applies: for remaining at 0.25 h: read-out: Stability. The format is ADME, cell-free.
Data set [7] in a line: Cytotoxicity against human MRC5 SV2 cells after 72 hrs by resazurin dye-based fluorimetric analysis. It counts as cell-based. To be noted: MRC-5 SV2, 72 h.
Data set [8] in a line: Drug metabolism in human plasma assessed as parent compound remaining after 1440 mins by UPLC/MS/ESI analysis. The format is ADME, cell-free. To be noted: for remaining at 24 h: read-out: Stability. The procedure, abridged: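 Compound incubated in human plasma for 24 h at 37 °C, and the fraction of parent compound remaining was determined.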
The nature of data set [9]: Drug metabolism in mouse liver microsomes assessed as CYP450 mediated compound […] by measuring parent compound remaining at 5 uM after 30 mins in presence of NADPH by UPLC/MS/ESI analysis. The format is ADME. The following applies: read-out: Stability.
Data set [10] can be described thus: Drug metabolism in mouse liver microsomes assessed as UGT mediated compound […] by measuring parent compound remaining at 5 uM after 30 mins in presence of UDPGA by UPLC/MS/ESI analysis. The format is ADME. The following applies: 0.5 h. The procedure, abridged: as §1
Data set [11] can be described thus: Drug metabolism in human liver microsomes assessed as CYP450 mediated compound […] by measuring parent compound remaining at 5 uM after 15 mins in presence of NADPH by UPLC/MS/ESI analysis. The format is ADME. To be noted: read-out: Stability.
Data set [12] concerns Leishmania infantum. The data set can be described thus: Antileishmanial activity against Leishmania infantum MHOM/MA (BE)/67 amastigotes infected in primary peritoneal mouse macrophages after 120 hrs by giemsa staining-based microscopic analysis. The following applies: MHOM/MA (BE)/67, 120 h. It counts as functional, organism-based.
The nature of data set [13]: Drug metabolism in human liver microsomes assessed as UGT mediated compound […] by measuring parent compound remaining at 5 uM after 30 mins in presence of UDPGA by UPLC/MS/ESI analysis. The format is ADME. The following applies: read-out: Stability.
For data set [14], the system named is Plasmodium falciparum. Put plainly: Antiplasmodial activity against chloroquine-resistant Plasmodium falciparum K1 infected in human erythrocytes after 72 hrs by Malstat reagent-based spectrophotometric analysis. It counts as functional, organism-based. To be noted: K1, 72 h.
Data set [15] in a line: Drug metabolism in human liver microsomes assessed as UGT mediated compound […] by measuring parent compound remaining at 5 uM after 60 mins in presence of UDPGA by UPLC/MS/ESI analysis. It counts as ADME. To be noted: read-out: Stability.
A short description of data set [16]: Drug metabolism in mouse liver microsomes assessed as CYP450 mediated compound […] by measuring parent compound remaining at 5 uM after 15 mins in presence of NADPH by UPLC/MS/ESI analysis. It counts as ADME. The following applies: read-out: Stability.
A short description of data set [17]: Drug metabolism in human liver microsomes assessed as UGT mediated compound […] by measuring parent compound remaining at 5 uM after 15 mins in presence of UDPGA by UPLC/MS/ESI analysis. It counts as ADME. To be noted: read-out: Stability.
The nature of data set [18]: Drug metabolism in human plasma assessed as parent compound remaining after 30 mins by UPLC/MS/ESI analysis. It counts as ADME, cell-free. To be noted: for remaining at 0.5 h: read-out: Stability.
For data set [19], the system named is Trypanosoma cruzi. The data set can be described thus: Antitrypanosomal activity against nifurtimox-sensitive Trypanosoma cruzi Tulahuen CL2 infected in human MRC5 SV2 cells assessed as reduction in parasite burden after 168 hrs by CPRG and Nonidet based spectrophotometric analysis. The format is functional, organism-based. To be noted: Tulahuen CL2, MRC-5 SV2, 168 h.

A short description of data set [20]: Drug metabolism in human plasma assessed as parent compound remaining after 60 mins by UPLC/MS/ESI analysis. It counts as ADME, cell-free. The following applies: read-out: Stability.
Data set [21] can be described thus: Drug metabolism in mouse liver microsomes assessed as CYP450 mediated compound […] by measuring parent compound remaining at 5 uM after 60 mins in presence of NADPH by UPLC/MS/ESI analysis. To be noted: read-out: Stability. The format is ADME.
Data set [22] can be described thus: Drug metabolism in mouse liver microsomes assessed as UGT mediated compound […] by measuring parent compound remaining at 5 uM after 15 mins in presence of UDPGA by UPLC/MS/ESI analysis. The format is ADME. The following applies: 0.25 h. The method in brief: as §1
Data set [23] concerns Trypanosoma brucei brucei. The data set can be described thus: Antitrypanosomal activity against Trypanosoma brucei brucei Squib 427 assessed as reduction in parasite growth at 7 to 14 times IC50 after 18 to 48 hrs resazurin dye-based fluorimetric analysis. It counts as functional, organism-based. The procedure, abridged:
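In vitro time course of T. b. brucei growth in the presence of compound, with parasite growth expressed as % of control.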

The subject of data set [24] is Trypanosoma brucei brucei. Put plainly: Antitrypanosomal activity against Trypanosoma brucei brucei Squib 427 infected in Swiss mouse assessed as mouse survival at 10 mg/kg, ip administered as single dose for 5 days and measured on day 14 post infection. The format is functional, organism-based. The procedure, abridged: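 Acute T. b. brucei mouse infection model. Dosing was PO or IP at 10–50 mg/kg, once (SID) or twice (BID) daily for 5 days after infection, with 3 mice per group. […] Read-outs were mean survival time and survivors on day 14 post infection.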

Data set [25] relates to Trypanosoma brucei brucei. The data set can be described thus: Antitrypanosomal activity against Trypanosoma brucei brucei Squib 427 infected in Swiss mouse assessed as mean survival days at 10 mg/kg, ip administered as single dose for 5 days. The format is functional. The procedure, abridged:
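Acute mouse infection model with T. b. brucei. Dosing ran for 5 days after infection, orally or intraperitoneally, once or twice daily. Groups were 3 mice each, with vehicle-treated infected controls. The read-out was mean survival time in days, plus the number of survivors on day 14 post-infection.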

Each structure is given as a SMILES string. Active and inactive are the calls of the source. The calls are words filed in the database; no cut-off is given here.

Broadly, the IC50 is the concentration that inhibits the measured activity by half.

Take `Cc1cc(C)c(Oc2nc(N)nc(Nc3ccc(F)cc3)n2)c(C)c1`: the IC50 was 0.3 µM in data set [1]; greater than 64 µM in data set [2]; greater than 64 µM in data set [7]; greater than 64 µM in data set [12]; greater than 64 µM in data set [14]; greater than 64 µM in data set [19]. For the same compound, the remaining at 0.5 h, 5 µM in data set [3] amounted to 33%; in [9], 4%; in data set [13], 118%. In addition, the Stability came out at 112% in data set [4], 151% in data set [8] (24 h), 102% in [10] and 94% in data set [22]. The remaining at 1 h, 5 µM in data set [5] turned out to be 13%; in data set [15], 91%; in data set [21], 0.3%. In addition, the remaining at 0.25 h in [6] is 100%. Besides, the remaining at 0.25 h, 5 µM in data set [11] was found to be 53%; in data set [16], 22%; in data set [17] it was 95%. For the same compound, in [18], the remaining at 0.5 h is 104%. In data set [20], the remaining at 1 h is 115%.

Take `Cc1ccc(C(=O)Nc2ccc(S(=O)(=O)O)c3cc(S(=O)(=O)O)cc(S(=O)(=O)O)c23)cc1NC(=O)c1cccc(NC(=O)Nc2cccc(C(=O)Nc3cc(C(=O)Nc4ccc(S(=O)(=O)O)c5cc(S(=O)(=O)O)cc(S(=O)(=O)O)c45)ccc3C)c2)c1` [SURAMIN]: the outcome in data set [23] and in [24] was Active. Moreover, in [25], the MST was greater than 7 days.

Turning to `Cc1ccc(Oc2nc(N)nc(Nc3ccc(F)cc3)n2)cc1`, the 50% inhibitory concentration (IC50) is 0.4 µM in [1]; 32 µM in data set [2]; greater than 64 µM in data set [7]; 32.5 µM in data set [12]; greater than 64 µM in data set [14]; greater than 64 µM in data set [19]. Further, the remaining at 0.5 h, 5 µM came to 99% in data set [3], 28% in data set [9] and 105% in data set [13]. The Stability in data set [4] amounted to 110%; in data set [10] it was 104%; in [22] it was 91%. In addition, the remaining at 1 h, 5 µM in [5] came to 113%; in data set [15] it was 94%; in data set [21], 10.5%. Also, the remaining at 0.25 h in data set [6] amounted to 104%. In addition, the remaining at 24 h in data set [8] turned out to be 95%. The remaining at 0.25 h, 5 µM in [11] is 107%; in data set [16], 57%; in [17] it was 96%. The remaining at 0.5 h in data set [18] is 94%. In data set [20], the remaining at 1 h was found to be 101%.

Take `Cc1ccc(Oc2nc(N)nc(Nc3ccc(F)cc3)n2)c(Cl)c1`: the IC50 was 0.5 µM in [1]; 32 µM in [2]; greater than 64 µM in [7]; 27.3 µM in data set [12]; 51.7 µM in data set [14]; 7.8 µM in data set [19]. In addition, the remaining at 0.5 h, 5 µM in data set [3] was 87%; in data set [9] it was 6%; in [13] it was 88%. Further, the Stability was determined as 113% in data set [4]; 121% in data set [6] (0.25 h); 109% in data set [10]; 124% in data set [18] (0.5 h); 108% in data set [22]. The remaining at 1 h, 5 µM in [5] was 67%; in data set [15] it was 79%; in data set [21] it was 1.4%. Further, the remaining at 24 h in data set [8] was 100%. Moreover, the values for the remaining at 0.25 h, 5 µM in data set [11], in data set [16] and in data set [17] were 90%, 25% and 88%, respectively. In addition, in [20], the remaining at 1 h came out at 117%.
